Measured values as given in ChEMBL document CHEMBL3525907, “Studies on the metabolism and biological activity of the epimers of sulindac” (Drug Metab Dispos, 2011).
Activity calls are given as the source filed them. The rule behind the calls is not given here.

Key:
[1] = target: Methionine-R-sulfoxide reductase B2, mitochondrial (Homo sapiens, UniProt Q9Y3D2); assay: Drug metabolism assessed as human MSRB2-mediated reduced product formation; type: ADME
[2] = Drug metabolism in human HepG2 cells assessed as induction of cytochrome P450-mediated sulindac sulfone formation at 125 uM preincubated for 2 to 24 hrs followed by compound-washout and fresh compound addition measured after 1 hr by HPLC analysis; type: ADME, cell-based; details: hepg2, 1 h
Procedure, shortened: (§1)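 HepG2 cells in MEM/10% FBS grown to 80% confluence, pretreated 2–24 h with 125 μM (R)- or (S)-sulindac at 37°C, 5% CO2; washed with PBS, then 200 μM (R)- or (S)-sulindac in fresh medium for 1 h at 37°C; medium mixed with 3 volumes acetonitrile and analysed by HPLC for sulfone.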

[3] = Activity of cytochrome P450 in human HepG2 cells assessed as enzyme-mediated drug metabolism at 125 uM preincubated for 2 to 24 hrs followed by compound-washout and fresh compound addition measured after 1 hr by HPLC analysis; type: ADME, cell-based; details: hepg2, 1 h; procedure, shortened: as §1
[4] = Drug metabolism in rat liver cytosolic fraction at 20 nM after 60 mins by HPLC analysis; type: ADME, tissue-based; details: cytosol, 1 h
[5] = system: Liver; assay: Drug metabolism in Sprague-Dawley rat liver assessed as sulindac sulfone formation at 2 mg, ip after 0.5 to 4 hrs by HPLC analysis; details: in vivo
[6] = target: Cytochrome P450 2C8 (Homo sapiens, UniProt P10632); assay: Drug metabolism assessed as human recombinant CYP2C8-mediated sulindac sulfone formation measured per pmol of protein at 500 uM after 90 mins by HPLC analysis; type: ADME; details: recombinant enzyme, 1.5 h
Procedure, shortened: (§2)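 Recombinant rat or human P450 Supersomes (some with cytochrome b5, variable reductase) incubated with (R)-sulindac at 500 μM or (S)-sulindac at 200 μM plus NADPH-regenerating system in 100 mM potassium phosphate pH 7.4 at 37°C, linear up to 90 min; acetonitrile stop; sulfone by C18 HPLC at 330 nm; ≥3 runs; pmol/pmol enzyme/h, mean ± S.E.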

[7] = system: MRC5; assay: Cytoprotective activity in TBHP-induced human MRC5 cells at 500 uM incubated for 48 hrs prior to TBHP-challenge measured after 2 hrs; type: functional, cell-based
Procedure, shortened: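 Normal lung cells preincubated 48 h with 500 μM (R)- or (S)-sulindac or no drug, then challenged with TBHP; viability expressed as percent of cells not exposed to TBHP; mean and S.E. of five repeats; p < 0.05 versus no-drug controls.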

[8] = target: Cytochrome P450 1A1 (Rattus norvegicus, UniProt P00185); assay: Drug metabolism assessed as rat recombinant CYP1A1-mediated sulindac sulfone formation measured per pmol of protein at 500 uM after 90 mins by HPLC analysis; type: ADME; details: recombinant enzyme, 1.5 h; procedure, shortened: as §2
[9] = system: Plasma; assay: Drug metabolism in Sprague-Dawley rat plasma assessed as sulindac sulfone formation at 2 mg, ip after 0.5 to 4 hrs by HPLC analysis; details: in vivo
[10] = target: Cytochrome P450 2C9 (Homo sapiens, UniProt P11712); assay: Drug metabolism assessed as human recombinant CYP2C9-mediated sulindac sulfone formation measured per pmol of protein at 500 uM after 90 mins by HPLC analysis; type: ADME; details: recombinant enzyme, 1.5 h; procedure, shortened: as §2
[11] = system: A549; assay: Potentiation of TBHP-induced cytotoxicity in human A549 cells at 500 uM incubated for 48 hrs prior to TBHP-challenge measured after 2 hrs; type: functional, cell-based
[12] = target: Cytochrome P450 2D6 (Homo sapiens, UniProt P10635); assay: Drug metabolism assessed as human recombinant CYP2D6-mediated sulindac sulfone formation measured per pmol of protein at 500 uM after 90 mins by HPLC analysis; type: ADME; details: recombinant enzyme, 1.5 h; procedure, shortened: as §2
[13] = system: Liver microsome; assay: Drug metabolism in rat liver microsomes at […] after 60 mins by HPLC analysis; type: ADME; details: 1 h
Procedure, shortened: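 Uninduced rat liver microsomes (100,000g pellet, washed), 20–80 μg protein, incubated with 20 nmol sulindac epimer in 100 μl 100 mM potassium phosphate pH 7.4 with NADPH-regenerating system (1.5 mM NADPH, 5 mM glucose 6-phosphate, G6PDH, 5 mM MgCl2), 60 min, 37°C. Stopped with 3 volumes acetonitrile; sulfone quantified by C18 HPLC. Six rat preparations.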

[14] = Drug metabolism assessed as Escherichia coli MSRB-mediated reduced product formation; type: ADME
[15] = target: Methionine-R-sulfoxide reductase B3 (Homo sapiens, UniProt Q8IXL7); assay: Drug metabolism assessed as human MSRB3-mediated reduced product formation; type: ADME
[16] = target: Cytochrome P450 1B1 (Homo sapiens, UniProt Q16678); assay: Drug metabolism assessed as human recombinant CYP1B1-mediated sulindac sulfone formation measured per pmol of protein at 500 uM after 90 mins by HPLC analysis; type: ADME; details: recombinant enzyme, 1.5 h; procedure, shortened: as §2
[17] = target: Cytochrome P450 2C19 (Homo sapiens, UniProt P33261); assay: Drug metabolism assessed as human recombinant CYP2C19-mediated sulindac sulfone formation measured per pmol of protein at 500 uM after 90 mins by HPLC analysis; type: ADME; details: recombinant enzyme, 1.5 h; procedure, shortened: as §2
[18] = target: Cytochrome P450 1A2 (Homo sapiens, UniProt P05177); assay: Drug metabolism assessed as human recombinant CYP1A2-mediated sulindac sulfone formation measured per pmol of protein at 500 uM after 90 mins by HPLC analysis; type: ADME; details: recombinant enzyme, 1.5 h; procedure, shortened: as §2
[19] = target: T1, Methionine-R-sulfoxide reductase B1 (Rattus norvegicus, UniProt Q52KJ8); assay: Drug metabolism in rat liver ammonium sulfate fraction assessed as MSRB1-mediated reduced product formation measured per mg of protein at 200 uM by HPLC analysis; type: ADME, tissue-based
T1 sequence (Q52KJ8 whole entry): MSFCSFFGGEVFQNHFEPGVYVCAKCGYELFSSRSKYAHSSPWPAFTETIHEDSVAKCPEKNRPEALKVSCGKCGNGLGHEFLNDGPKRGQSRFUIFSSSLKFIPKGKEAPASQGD
Procedure, shortened: (§3)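 Fractions (S-100, 30–70% ammonium sulfate cut) from rat liver purification; aliquots incubated with 200 μM (R)-sulindac or 200 μM DABS-R-Met(o) in 100 mM Tris pH 7.4 with 15 mM DTT or Trx system (1 mM NADPH, TrxB, TrxA), 37°C. Stopped with acetonitrile; C18 HPLC, sulindac sulfide at 330 nm, DABS-Met at 436 nm. Specific activity as nmol product/mg protein/h.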

[20] = system: Plasma; assay: Drug metabolism in Sprague-Dawley rat plasma assessed as sulindac sulfide formation at 2 mg, ip after 0.5 to 4 hrs by HPLC analysis; details: in vivo
[21] = target: Cytochrome P450 3A4 (Homo sapiens, UniProt P08684); assay: Drug metabolism assessed as human recombinant CYP3A4-mediated sulindac sulfone formation measured per pmol of protein at 500 uM after 90 mins by HPLC analysis; type: ADME; details: recombinant enzyme, 1.5 h; procedure, shortened: as §2
[22] = system: Zone of skin; assay: Drug metabolism in Sprague-Dawley rat skin assessed as sulindac sulfide formation at 2 mg, ip after 0.5 to 4 hrs by HPLC analysis; details: in vivo
[23] = system: Liver microsome; assay: Drug metabolism in rat liver microsomes assessed as sulindac sulfone formation at 200 µM after 60 mins by HPLC analysis in presence of NADPH; details: 1 h
[24] = target: Cytochrome P450 2B1 (Rattus norvegicus, UniProt P00176); assay: Drug metabolism assessed as rat recombinant CYP2B1-mediated sulindac sulfone formation measured per pmol of protein at 500 uM after 90 mins by HPLC analysis; type: ADME; details: recombinant enzyme, 1.5 h; procedure, shortened: as §2
[25] = target: Cytochrome P450 1A2 (Rattus norvegicus, UniProt P04799); assay: Drug metabolism assessed as rat recombinant CYP1A2-mediated sulindac sulfone formation measured per pmol of protein at 500 uM after 90 mins by HPLC analysis; type: ADME; details: recombinant enzyme, 1.5 h; procedure, shortened: as §2
[26] = target: T1, Methionine-R-sulfoxide reductase B1; assay: Drug metabolism in rat liver DEAE fraction assessed as MSRB1-mediated reduced product formation measured per mg of protein at 200 uM by HPLC analysis; type: ADME, tissue-based
Procedure, shortened: (§4)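 Fractions from rat liver reductase purification (S-100, 30–70% ammonium sulfate cut, DEAE pool, G50 gel filtration) incubated with 200 μM (R)-sulindac in 100 mM Tris pH 7.4 with 15 mM DTT, 37°C, 100 μl; stopped with acetonitrile; sulindac sulfide quantified by C18 HPLC at 330 nm; specific activity as nmol product/mg protein/h.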

[27] = system: Liver; assay: Drug metabolism in Sprague-Dawley rat liver assessed as sulindac sulfide formation at 2 mg, ip after 0.5 to 4 hrs by HPLC analysis; details: in vivo
[28] = target: T1, Methionine-R-sulfoxide reductase B1; assay: Drug metabolism in rat liver G50 fraction assessed as MSRB1-mediated reduced product formation measured per mg of protein at 200 uM by HPLC analysis; type: ADME, tissue-based; procedure, shortened: as §4
[29] = target: Cytochrome P450 3A2 (Rattus norvegicus, UniProt P05183); assay: Drug metabolism assessed as rat recombinant CYP3A2-mediated sulindac sulfone formation measured per pmol of protein at 500 uM after 90 mins by HPLC analysis; type: ADME; details: recombinant enzyme, 1.5 h; procedure, shortened: as §2
[30] = system: Zone of skin; assay: Drug metabolism in Sprague-Dawley rat skin assessed as sulindac sulfone formation at 2 mg, ip after 0.5 to 4 hrs by HPLC analysis; details: in vivo
[31] = target: T1, Methionine-R-sulfoxide reductase B1; assay: Drug metabolism in rat liver S100 fraction assessed as MSRB1-mediated reduced product formation measured per mg of protein at 200 uM by HPLC analysis; type: ADME, tissue-based; procedure, shortened: as §3

Cytochrome P450 1B1, sequence (Q16678 whole entry): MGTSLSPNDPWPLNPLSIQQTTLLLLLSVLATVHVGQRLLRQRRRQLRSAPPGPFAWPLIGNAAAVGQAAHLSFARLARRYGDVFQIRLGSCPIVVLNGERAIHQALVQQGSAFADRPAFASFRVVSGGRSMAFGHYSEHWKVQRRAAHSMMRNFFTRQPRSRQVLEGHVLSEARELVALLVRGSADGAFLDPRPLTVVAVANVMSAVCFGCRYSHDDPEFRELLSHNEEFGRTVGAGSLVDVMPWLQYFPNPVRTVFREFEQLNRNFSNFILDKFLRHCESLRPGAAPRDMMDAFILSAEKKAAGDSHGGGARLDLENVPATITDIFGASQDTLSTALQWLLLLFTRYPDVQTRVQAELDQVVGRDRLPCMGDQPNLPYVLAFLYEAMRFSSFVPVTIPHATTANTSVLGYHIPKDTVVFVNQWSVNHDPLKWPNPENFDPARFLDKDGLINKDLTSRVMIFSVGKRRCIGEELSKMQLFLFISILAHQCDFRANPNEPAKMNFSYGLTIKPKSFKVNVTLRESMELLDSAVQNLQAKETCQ
Cytochrome P450 2C19, sequence (P33261 whole entry): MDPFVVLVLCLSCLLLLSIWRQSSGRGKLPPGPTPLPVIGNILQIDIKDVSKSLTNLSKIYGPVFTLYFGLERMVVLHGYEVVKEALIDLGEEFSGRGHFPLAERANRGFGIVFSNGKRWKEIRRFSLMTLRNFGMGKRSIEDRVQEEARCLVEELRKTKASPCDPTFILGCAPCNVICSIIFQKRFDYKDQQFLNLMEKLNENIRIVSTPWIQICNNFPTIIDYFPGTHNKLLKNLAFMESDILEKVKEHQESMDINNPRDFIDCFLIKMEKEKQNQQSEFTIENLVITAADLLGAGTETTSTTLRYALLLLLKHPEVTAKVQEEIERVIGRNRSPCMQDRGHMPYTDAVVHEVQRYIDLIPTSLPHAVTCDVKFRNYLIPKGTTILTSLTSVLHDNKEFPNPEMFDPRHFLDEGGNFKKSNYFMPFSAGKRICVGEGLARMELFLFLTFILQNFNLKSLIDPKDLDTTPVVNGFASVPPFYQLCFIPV
Cytochrome P450 1A2 (Rattus norvegicus, UniProt P04799), sequence (P04799 whole entry): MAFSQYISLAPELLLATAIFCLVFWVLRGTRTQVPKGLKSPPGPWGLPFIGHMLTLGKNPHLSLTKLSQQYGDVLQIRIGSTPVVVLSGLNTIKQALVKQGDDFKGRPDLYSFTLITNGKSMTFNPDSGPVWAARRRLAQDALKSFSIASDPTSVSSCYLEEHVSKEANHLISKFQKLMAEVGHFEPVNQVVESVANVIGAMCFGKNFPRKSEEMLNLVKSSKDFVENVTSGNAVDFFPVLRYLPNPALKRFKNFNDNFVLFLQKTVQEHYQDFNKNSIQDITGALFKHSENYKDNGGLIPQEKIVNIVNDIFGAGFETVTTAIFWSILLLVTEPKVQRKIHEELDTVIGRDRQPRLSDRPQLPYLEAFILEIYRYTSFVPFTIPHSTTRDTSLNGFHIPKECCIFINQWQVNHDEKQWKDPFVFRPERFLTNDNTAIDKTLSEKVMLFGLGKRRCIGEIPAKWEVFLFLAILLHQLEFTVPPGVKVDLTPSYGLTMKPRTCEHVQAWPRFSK
Cytochrome P450 1A2 (Homo sapiens, UniProt P05177), sequence (P05177 whole entry): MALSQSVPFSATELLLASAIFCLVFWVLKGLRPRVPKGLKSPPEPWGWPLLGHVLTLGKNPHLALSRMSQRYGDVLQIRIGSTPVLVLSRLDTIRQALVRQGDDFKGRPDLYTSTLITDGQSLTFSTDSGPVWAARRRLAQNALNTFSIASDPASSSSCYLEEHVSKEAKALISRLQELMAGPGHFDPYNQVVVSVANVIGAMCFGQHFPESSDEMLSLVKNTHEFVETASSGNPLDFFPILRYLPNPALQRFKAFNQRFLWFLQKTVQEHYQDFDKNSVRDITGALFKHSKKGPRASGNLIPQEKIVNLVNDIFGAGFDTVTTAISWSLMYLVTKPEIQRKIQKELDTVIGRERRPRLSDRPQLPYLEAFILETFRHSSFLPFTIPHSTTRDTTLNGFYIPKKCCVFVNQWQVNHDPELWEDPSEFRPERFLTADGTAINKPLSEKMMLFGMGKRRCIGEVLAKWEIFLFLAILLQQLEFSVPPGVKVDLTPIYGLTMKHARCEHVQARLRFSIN
Cytochrome P450 2D6, sequence (P10635 whole entry): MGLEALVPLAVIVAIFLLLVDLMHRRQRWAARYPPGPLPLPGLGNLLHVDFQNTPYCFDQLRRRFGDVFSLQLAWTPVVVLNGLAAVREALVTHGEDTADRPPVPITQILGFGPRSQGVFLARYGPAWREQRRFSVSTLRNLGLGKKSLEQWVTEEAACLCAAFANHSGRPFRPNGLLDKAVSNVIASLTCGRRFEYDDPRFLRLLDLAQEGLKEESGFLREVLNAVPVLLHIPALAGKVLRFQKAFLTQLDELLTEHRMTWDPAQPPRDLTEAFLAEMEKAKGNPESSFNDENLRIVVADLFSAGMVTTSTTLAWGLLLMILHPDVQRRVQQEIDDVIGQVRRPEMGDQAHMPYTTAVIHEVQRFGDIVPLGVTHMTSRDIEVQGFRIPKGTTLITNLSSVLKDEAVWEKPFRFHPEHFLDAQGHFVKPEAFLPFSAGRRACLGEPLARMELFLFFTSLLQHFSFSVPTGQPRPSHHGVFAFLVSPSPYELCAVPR
Cytochrome P450 2C8, sequence (P10632 whole entry): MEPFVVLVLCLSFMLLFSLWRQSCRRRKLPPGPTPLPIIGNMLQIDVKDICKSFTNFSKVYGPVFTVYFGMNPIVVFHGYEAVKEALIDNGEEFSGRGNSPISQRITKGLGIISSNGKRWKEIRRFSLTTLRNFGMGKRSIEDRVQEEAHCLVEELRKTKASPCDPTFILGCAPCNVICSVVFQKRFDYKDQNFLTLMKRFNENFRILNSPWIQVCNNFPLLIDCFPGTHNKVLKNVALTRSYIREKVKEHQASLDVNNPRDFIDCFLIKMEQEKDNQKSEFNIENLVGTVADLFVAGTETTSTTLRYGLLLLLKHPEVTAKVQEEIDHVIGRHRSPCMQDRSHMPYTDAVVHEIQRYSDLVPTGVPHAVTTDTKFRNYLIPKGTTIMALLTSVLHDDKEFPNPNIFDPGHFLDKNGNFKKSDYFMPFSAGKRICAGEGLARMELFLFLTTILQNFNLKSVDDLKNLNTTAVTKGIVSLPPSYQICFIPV
Cytochrome P450 3A2, sequence (P05183 whole entry): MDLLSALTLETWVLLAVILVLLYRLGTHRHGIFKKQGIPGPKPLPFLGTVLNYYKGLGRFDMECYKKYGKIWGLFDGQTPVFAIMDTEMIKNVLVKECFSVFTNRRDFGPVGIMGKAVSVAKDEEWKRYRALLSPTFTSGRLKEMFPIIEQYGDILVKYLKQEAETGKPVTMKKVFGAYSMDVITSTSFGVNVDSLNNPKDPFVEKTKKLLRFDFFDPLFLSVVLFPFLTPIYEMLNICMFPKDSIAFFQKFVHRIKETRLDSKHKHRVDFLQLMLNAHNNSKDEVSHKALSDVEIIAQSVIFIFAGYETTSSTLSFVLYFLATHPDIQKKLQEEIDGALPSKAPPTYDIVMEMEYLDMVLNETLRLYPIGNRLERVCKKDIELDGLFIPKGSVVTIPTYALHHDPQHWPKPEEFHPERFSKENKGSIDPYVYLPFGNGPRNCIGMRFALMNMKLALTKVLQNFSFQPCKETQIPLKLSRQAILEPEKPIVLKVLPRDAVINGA
Methionine-R-sulfoxide reductase B3, sequence (Q8IXL7 whole entry): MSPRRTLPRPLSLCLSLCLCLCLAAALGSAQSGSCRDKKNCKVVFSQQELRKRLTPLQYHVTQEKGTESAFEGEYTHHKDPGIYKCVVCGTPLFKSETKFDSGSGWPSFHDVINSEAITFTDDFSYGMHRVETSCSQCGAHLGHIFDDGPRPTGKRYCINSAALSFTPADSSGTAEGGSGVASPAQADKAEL
Methionine-R-sulfoxide reductase B2, mitochondrial, sequence (Q9Y3D2 whole entry): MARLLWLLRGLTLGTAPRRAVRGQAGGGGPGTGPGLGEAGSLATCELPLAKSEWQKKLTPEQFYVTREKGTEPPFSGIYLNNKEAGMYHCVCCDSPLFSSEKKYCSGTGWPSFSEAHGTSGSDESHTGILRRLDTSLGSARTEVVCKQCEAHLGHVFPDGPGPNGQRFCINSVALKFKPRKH
Cytochrome P450 3A4, sequence (P08684 whole entry): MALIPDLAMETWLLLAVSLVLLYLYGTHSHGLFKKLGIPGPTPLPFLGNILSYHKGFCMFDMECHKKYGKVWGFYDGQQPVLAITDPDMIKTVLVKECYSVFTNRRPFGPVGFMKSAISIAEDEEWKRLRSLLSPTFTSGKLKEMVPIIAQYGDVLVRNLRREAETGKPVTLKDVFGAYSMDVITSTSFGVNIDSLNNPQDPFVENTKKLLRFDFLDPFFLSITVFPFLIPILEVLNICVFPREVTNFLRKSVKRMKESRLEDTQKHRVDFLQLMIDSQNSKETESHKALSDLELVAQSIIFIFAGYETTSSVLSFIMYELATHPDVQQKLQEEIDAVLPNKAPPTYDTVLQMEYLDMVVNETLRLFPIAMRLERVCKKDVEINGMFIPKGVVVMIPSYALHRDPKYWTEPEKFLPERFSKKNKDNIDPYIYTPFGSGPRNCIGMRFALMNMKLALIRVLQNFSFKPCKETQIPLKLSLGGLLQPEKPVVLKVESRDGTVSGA
Cytochrome P450 1A1, sequence (P00185 whole entry): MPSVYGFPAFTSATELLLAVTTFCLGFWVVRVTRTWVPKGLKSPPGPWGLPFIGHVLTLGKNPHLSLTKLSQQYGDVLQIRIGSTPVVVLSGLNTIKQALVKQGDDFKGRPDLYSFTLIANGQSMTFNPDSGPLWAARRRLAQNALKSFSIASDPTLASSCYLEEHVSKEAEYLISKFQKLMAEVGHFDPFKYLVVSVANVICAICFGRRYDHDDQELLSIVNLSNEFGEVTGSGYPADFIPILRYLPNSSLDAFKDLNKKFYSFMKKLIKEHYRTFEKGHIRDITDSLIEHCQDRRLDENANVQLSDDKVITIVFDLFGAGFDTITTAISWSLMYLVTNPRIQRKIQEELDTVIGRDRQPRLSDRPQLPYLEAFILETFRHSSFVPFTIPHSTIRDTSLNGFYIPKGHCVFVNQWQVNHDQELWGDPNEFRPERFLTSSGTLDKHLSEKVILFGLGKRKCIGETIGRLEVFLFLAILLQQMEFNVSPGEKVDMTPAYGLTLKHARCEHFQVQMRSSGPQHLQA

Drug metabolism [1]: metabolite_not_detected | Drug metabolism [2]: metabolite_detected | Drug metabolism [3]: metabolite_detected | Drug metabolism [4]: metabolite_not_detected | Drug metabolism [5]: metabolite_detected | Drug metabolism [6]: metabolite_not_detected | Drug metabolism [8]: 380 pmol/h | Drug metabolism [9]: metabolite_detected | Drug metabolism [10]: metabolite_not_detected | Drug metabolism [12]: metabolite_not_detected | Drug metabolism [13]: metabolite_not_detected | Drug metabolism [14]: metabolite_not_detected | Drug metabolism [15]: metabolite_not_detected | Drug metabolism [16]: 73 pmol/h | Drug metabolism [17]: metabolite_not_detected | Drug metabolism [18]: 130 pmol/h | Drug metabolism [19]: 5.6 nmol/h | Drug metabolism [20]: metabolite_detected | Drug metabolism [21]: 47 pmol/h | Drug metabolism [22]: metabolite_detected | Drug metabolism [23]: metabolite_detected | Drug metabolism [24]: metabolite_not_detected | Drug metabolism [25]: 460 pmol/h | Drug metabolism [26]: 32.6 nmol/h | Drug metabolism [27]: metabolite_detected | Drug metabolism [28]: 1160 nmol/h | Drug metabolism [29]: metabolite_not_detected | Drug metabolism [30]: metabolite_detected | Drug metabolism [31]: 4.2 nmol/h
Structure (SMILES): CC1=C(CC(=O)O)c2cc(F)ccc2/C1=C\c1ccc([S+](C)[O-])cc1 (single isomer, unassigned)
Activity [7]: Active | Activity [11]: Active
